Results from ChEMBL document CHEMBL1777667, “Synthesis and antibacterial activity of some binaphthyl-supported macrocycles containing a cationic amino acid” (2011).
Values after ≈ are worked out from the molar mass of the structure shown.

tested on: Staphylococcus aureus; experiment: Antibacterial activity against Staphylococcus aureus ATCC 6538P by two fold dilution method; format: functional; settings: not given
Procedure, shortened: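 Compounds dissolved in 10% methanol/water as stock, diluted in water, then serially twofold-diluted in LB across eight wells in triplicate. Overnight (14 h) LB culture grown at 37 °C, diluted 1 in 1,000 and added to wells. Media-only, no-compound and vancomycin controls were run. Operator was blinded. MIC read by eye as the concentration next to the first well of obvious growth.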

MIC	SMILES
16 µg/mL	COC(=O)[C@@H]1CC=CCc2cc3ccccc3c(c2OC)-c2c(OC)c(cc3ccccc23)CC(NC(C)=O)C(=O)N[C@H](CCCCN)C(=O)N1.Cl (mixture of isomers; 1)
62 µg/mL	COC(=O)[C@@H]1CC=CCc2cc3ccccc3c(c2OC)-c2c(OC)c(cc3ccccc23)CC(NC(C)=O)C(=O)N[C@H](CCCCN)C(=O)N1.Cl (mixture of isomers; 21)
62 µg/mL	COC(=O)[C@@H]1C/C=C/Cc2cc3ccccc3c(c2OC)-c2c(OC)c(cc3ccccc23)CC(NC(C)=O)C(=O)N[C@H](CCCNC(=N)N)C(=O)N1.Cl (mixture of isomers; 24)
31 µg/mL	COC(=O)[C@@H]1CC=CCc2cc3ccccc3c(c2OC)-c2c(OC)c(cc3ccccc23)CC(NC(C)=O)C(=O)N[C@H](CCCCN)C(=O)N1.Cl (mixture of isomers; 25)
8 µg/mL	COC(=O)[C@@H]1CC=CCc2cc3ccccc3c(c2OC)-c2c(OC)c(cc3ccccc23)CC(NC(C)=O)C(=O)N[C@H](CCCCN)C(=O)N1.Cl (mixture of isomers; 26)

same assay, conditions: Staphylococcus aureus, ATCC 6538P; read-out: MIC

MIC	SMILES
4 µg/mL (≈ 5.33 µM)	C=CCc1cc2ccccc2c(-c2c(OC)c(CC(NC(C)=O)C(=O)N[C@H](CCCNC(=N)N)C(=O)N[C@@H](CC=C)C(=O)OC)cc3ccccc23)c1OC (some centres not stated)
4 µg/mL (≈ 5.33 µM)	C=CCc1cc2ccccc2c(-c2c(OC)c(CC(NC(C)=O)C(=O)N[C@@H](CCCNC(=N)N)C(=O)N[C@@H](CC=C)C(=O)OC)cc3ccccc23)c1OC (some centres not stated)
> 250 µg/mL	COC(=O)[C@@H]1C/C=C/Cc2cc3ccccc3c(c2OC)-c2c(OC)c(cc3ccccc23)CC(NC(C)=O)C(=O)N[C@H](CCCCNC(=O)OC(C)(C)C)C(=O)N1 (mixture of isomers)
31 µg/mL	COC(=O)[C@@H]1C/C=C/Cc2cc3ccccc3c(c2OC)-c2c(OC)c(cc3ccccc23)CC(NC(C)=O)C(=O)N[C@H](CCCNC(=N)NS(=O)(=O)c2c(C)c(C)c3c(c2C)CCC(C)(C)O3)C(=O)N1 (mixture of isomers)
> 250 µg/mL	COC(=O)[C@@H]1C/C=C/Cc2cc3ccccc3c(c2OC)-c2c(OC)c(cc3ccccc23)CC(NC(C)=O)C(=O)N[C@@H](CCCCNC(=O)OCC2c3ccccc3-c3ccccc32)C(=O)N1 (mixture of isomers)
> 250 µg/mL	COC(=O)[C@@H]1C/C=C/Cc2cc3ccccc3c(c2OC)-c2c(OC)c(cc3ccccc23)CC(NC(C)=O)C(=O)N[C@@H](C)C(=O)N[C@@H](CCCCN)C(=O)N1.Cl (mixture of isomers)
62 µg/mL	COC(=O)[C@@H]1C/C=C/Cc2cc3ccccc3c(c2OC)-c2c(OC)c(cc3ccccc23)CC(NC(C)=O)C(=O)N[C@H](CCCNC(=N)N)C(=O)N1.Cl (mixture of isomers; 22)
